Bioassay records: PubChem, several laboratories
Furin inh: inhibitors of human furin; P09958; purified furin, fluorogenic substrate cleavage; inhibition, % at 20 µM or 30 µM; actives 0.061% (n = 220,000); in the data active = inhibition above about 25%
Target sequence (P09958 108-714 limits assumed): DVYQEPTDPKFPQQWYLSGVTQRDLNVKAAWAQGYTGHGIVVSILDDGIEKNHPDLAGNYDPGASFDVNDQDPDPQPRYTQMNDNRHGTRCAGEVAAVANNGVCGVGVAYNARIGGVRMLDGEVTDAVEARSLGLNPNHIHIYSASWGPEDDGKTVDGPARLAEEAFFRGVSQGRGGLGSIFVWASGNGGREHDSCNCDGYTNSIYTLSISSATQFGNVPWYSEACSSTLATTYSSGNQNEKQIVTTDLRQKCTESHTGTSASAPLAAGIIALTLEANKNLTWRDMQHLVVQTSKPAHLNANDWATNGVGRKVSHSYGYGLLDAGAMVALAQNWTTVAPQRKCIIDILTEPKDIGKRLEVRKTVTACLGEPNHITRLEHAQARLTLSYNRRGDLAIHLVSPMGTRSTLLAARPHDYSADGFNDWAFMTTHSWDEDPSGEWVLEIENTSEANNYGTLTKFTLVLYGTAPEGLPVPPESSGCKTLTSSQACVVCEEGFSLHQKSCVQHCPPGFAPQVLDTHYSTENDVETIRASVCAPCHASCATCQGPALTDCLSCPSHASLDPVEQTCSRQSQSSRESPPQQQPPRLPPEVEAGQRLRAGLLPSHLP
Thrombin inh: blocks human thrombin protease activity | actives 0.26% (n = 220,000) | inhibition, % at 5 µM | P00734 | alpha-thrombin, Boc-VPR-AMC fluorogenic substrate cleavage;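 active = inhibition at or above 40%; inactive = inhibition below 40%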
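signal = AMC fluorescence, 355/460 nm | material = human alpha-thrombin enzyme | control set = enzyme without compound as high, wells lacking enzyme as low | times = reaction at room temperature | read-out basis = percent inhibition scaled between no-compound controls and no-enzyme blanks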
FXIIa inh 1536: blocks human coagulation factor XIIa protease activity | inhibition, % at 5 µM | actives 0.3% (n = 220,000) | AID 800 | purified FXIIa, Boc-QGR-AMC fluorogenic substrate, 2 h | P00748; in the data active = inhibition above about 40%
KLK5 inh: inhibitors of human kallikrein 5. AID 873. recombinant hK5, fluorogenic AMC substrate cleavage. inhibition, % at 5 µM. actives 0.59% (n = 210,000);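 active = inhibition of 40% or more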
FXIa inh 1536: factor XIa (human) inhibition; P03951; purified FXIa, Boc-Glu-Ala-Arg-AMC fluorogenic substrate; inhibition, % at 5 µM; actives 0.14% (n = 220,000);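 active = inhibition of at least 40%; inactive = inhibition below 40%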;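 also: fluorescence of freed AMC excited at 355 nm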
A number is an active result; - = inactive; . = no result given. Sampled rows, rich in hits. Any-hit rate of the full collection: about 1.1%.

SMILES	Furin inh	Thrombin inh	FXIIa inh 1536	KLK5 inh	FXIa inh 1536
Cc1nnc(SCCn2c(N3CCN(C)CC3)nc3c2c(=O)[nH]c(=O)n3C)s1	-	-	-	-	-
COc1cccc(NC(=O)COC(=O)CC(NC(N)=O)c2ccc(Cl)cc2)c1 (stereo not given)	-	-	-	-	-
O=C(COc1ccc(Cl)cc1Cl)NC(=O)N1CCCCC1	32	-	-	-	-
CC(=O)Nc1nc(C)c(Oc2ccc(C)cc2)c(=O)[nH]1	-	-	-	-	-
O=[N+]([O-])c1cccc(C=Nc2cc3c(cc2Br)OCCO3)c1	-	-	-	50.6	-
Cc1nnc(NC(=O)c2c(F)c(F)c(F)c(F)c2F)s1	-	-	49.7	-	-
O=C(Nc1nc(-c2cccs2)cs1)c1cccc(S(=O)(=O)N2CCCCC2)c1	-	-	-	-	-
COc1ccc(CC(=O)NNc2ncnc3c2cnn3-c2ccc(C)cc2)cc1OC	-	-	-	-	-
COC(=O)CNC(=O)CSc1nc(N)cc(=O)[nH]1	-	-	-	-	-
CN(C)CCNc1ncnc2c1sc1nc(-c3ccccc3)c3c(c12)CCCC3	-	-	42.5	-	-
C=C1SC(Nc2c(C)cc(C)cc2C)=NC12CCCCC2	-	-	-	-	-
CN(C)c1ccc(C(=S)N2CCN(c3ccc([N+](=O)[O-])cc3)CC2)cc1	-	-	49	-	52
COc1ccc(/C=C/c2cc(C(=O)O)c3ccccc3n2)cc1	-	-	-	-	-
C=C(C)C(=O)Nc1cccc(C2=NOC3(C2)C[C@@H](C(N)=O)N(C(=O)CC(c2ccccc2)c2ccccc2)C3)c1 (stereo not given in full)	-	-	-	-	-
Cc1cc(N/N=C/c2ccc(O)cc2)nc(NS(=O)(=O)c2ccccc2)n1	-	-	-	47	-
COc1ccc(-n2c(O)c(C=Nc3ccccc3)c3ccccc3c2=O)cc1OC	-	-	-	-	-
COc1ccc2ccccc2c1/C=N/NC(=O)c1sc(N)c(C#N)c1C	-	-	-	64	-
CS(=O)(=O)N1CCN(c2ccccc2F)CC1	-	-	-	-	-
Cc1ccnc2nc(C(=O)OCC(=O)c3c[nH]c4ccccc34)nn12	-	-	-	-	-
CC(=O)c1ccc(NC(=S)NC(=O)c2c(Cl)c(C)nn2C)cc1	-	-	-	-	-
CCOc1cc(S(=O)(=O)NCc2ccc(OC)cc2)c(OCC)cc1-n1cnnn1	-	69	-	46	-
O=C(Nc1ccc(Br)cc1)c1cccc(S(=O)(=O)Nc2cnc3ccccc3c2)c1	-	-	-	-	-
O=C(CCC1CCCN(C(=O)c2ccc3c(c2)OCO3)C1)NCc1ccc(F)c(F)c1 (stereo not given)	-	-	-	-	-
CC(=O)Nc1cccc(OCCCNC(=O)c2ccc(C(C)(C)C)cc2)c1	-	-	-	-	-
Cc1cc(C)c2c(CN3CCN(Cc4ccc5c(c4)OCO5)CC3)cc(=O)oc2c1C	-	-	-	-	-
SMILES	Furin inh	Thrombin inh	FXIIa inh 1536	KLK5 inh	FXIa inh 1536
COc1ccc2c(c1)CCc1c(C(=O)NCc3ccc(F)cc3)noc1-2	-	-	49	-	-
Cc1sc2cc(-c3cccc([N+](=O)[O-])c3)c(-c3cccc([N+](=O)[O-])c3)c[n+]2c1C	-	-	-	-	-
O=C(CCCCCn1c(=O)[nH]c2ccccc2c1=O)NCCCN1CCN(c2ccccc2F)CC1	-	-	-	-	-
CCCCOc1ccc(Cc2n[nH]c(=S)n2N)cc1	-	-	-	-	-
O=C(NCCc1ccc(F)cc1)c1cc(=O)c2ccccc2o1	-	-	-	-	-
COc1cccc(-c2csc(N3CCN(C(=S)Nc4ccc(Cl)cc4)CC3)n2)c1	-	-	-	-	-
O=C1CN(CC(=O)N2CCOCC2)c2ccccc2O1	-	-	-	42	-
Cc1nnc(SCCn2c(Br)nc3c2c(=O)[nH]c(=O)n3C)s1	-	-	-	-	44
O=C(CC1(O)C(=O)Nc2ccc(Br)cc21)c1ccc2c(c1)OCO2 (stereo not given)	-	50.4	-	-	-
Cc1nn(C(C)C)c(C)c1CN1CCCC(CCC(=O)NCc2ccccc2F)C1 (stereo not given)	-	-	-	.	-
COC(=O)CNC(=O)CNC(=O)Nc1ccccc1Cl	-	-	-	40.8	-
Cc1ccccc1-n1cnc2cc(NCc3cccs3)ccc21	-	41	-	40	-
Cc1cc(-c2ccco2)n(CC(=O)O)n1	-	-	-	115.5	-
O=c1cc(CSc2nnc(NC3CCCCC3)s2)nc2sccn12	-	-	-	-	-
Cn1cccc1CC(=O)N/N=C/c1cccc2ccccc12	-	-	-	-	-
COc1ccc(C2=NCCn3cccc32)c(OC)c1	-	-	-	41	-
CC(C)OP(=O)(OC(C)C)C(O)c1cccc([N+](=O)[O-])c1 (stereo not given)	-	-	-	-	-
Cc1ccc(NC(=O)CSc2nnc([C@H](C)NC(=O)OC(C)(C)C)o2)c(C)c1	-	-	107.4	-	-
O=C(c1nc2ccccc2s1)N1CCN(c2ccccn2)CC1	-	45	-	-	-
O=C(CN1CCN(c2ccccn2)CC1)Nc1ccc(Oc2ccccc2)cc1	-	-	56	-	-
CCc1ccc(NC2CC(=O)N(c3ccc(OC)cc3OC)C2=O)cc1 (stereo not given)	-	43	-	-	-
O=[N+]([O-])c1cccc(-c2cc3cccc[n+]3cc2-c2cccc([N+](=O)[O-])c2)c1	-	-	-	46	-
O=C(O)c1ccc(/C=C2\SC(=S)N(Nc3ccccc3)C2=O)cc1	-	-	41	-	49
CCCc1nn(CCc2ccccn2)c(N)c1CC	-	-	-	-	-
CCOC(=O)CSc1nnnn1-c1cccc2ccccc12	-	-	-	57	-
SMILES	Furin inh	Thrombin inh	FXIIa inh 1536	KLK5 inh	FXIa inh 1536
O=C1CC(N2CCN(Cc3ccc(Cl)cc3)CC2)C(=O)N1CCc1ccccc1 (stereo not given)	-	-	41	-	-
O=C1CC(Nc2ccccc2)C(=O)N1c1ccc(N2CCOCC2)cc1 (stereo not given)	-	-	-	44.8	-
CC1CCN(c2ccc(NC(=O)c3cccnc3Cl)cc2)CC1	-	-	-	-	-
O=C(c1cc(Cl)nc2ccccc12)N1CCc2ccccc2C1	-	-	-	-	42
CS(=O)(=O)Nc1cccc(C(=O)CC2(O)C(=O)Nc3ccc(Br)cc32)c1 (stereo not given)	-	59.7	-	73.3	-
COc1cc(CNc2ncn[nH]2)cc(Br)c1OC	-	-	-	71.5	-
CCCN1CCC(N2CCCC(C(=O)O)C2)CC1 (stereo not given)	-	45	-	-	-
CC(=O)Oc1ccc(CCC(C)OC(C)=O)cc1 (stereo not given)	-	-	-	-	-
CSc1cccc(NC(=O)C2CCN(C(=O)c3ccccc3C)CC2)c1	-	-	-	-	-
N#Cc1c(N)nc2c3c(sc(=N)c2c1N)NC(=O)CC3c1c(F)cccc1Cl (stereo not given)	-	-	-	68	-
c1ccc(N2CCN(c3nnc(Cc4cccnc4)c4ccccc34)CC2)nc1	-	-	-	43.3	-
